Experimental data as given in ChEMBL document CHEMBL2057080, “Synthesis, biological evaluation, and structure-activity relationships of a novel class of apurinic/apyrimidinic endonuclease 1 inhibitors” (J Med Chem, 2012).
The source made the active and inactive calls. No cut-off for these calls is given here.

Experiments:
[1] = biological target: T1, DNA repair nuclease/redox regulator APEX1 (Homo sapiens, UniProt P27695); test: Inhibition of human recombinant APE1 at 57 uM after 15 mins by fluorescence based HTS assay
Summary of the method: (§1)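 APE1 inhibition was measured in the fluorescence-based qHTS format at up to 57 µM. IC50 is the average of three separate experiments.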

[2] = biological target: T1, DNA repair nuclease/redox regulator APEX1; test: Inhibition of APE1 in human HeLa cells assessed as accumulation of genomic AP sites […] after 24 hrs by aldehyde reactive probe-based assay relative to control; format: cell-based
Summary of the method: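 HeLa cells at 80% confluency were exposed for 24 h at 37 °C to DMSO, 275 µM MMS, or 7.5 µM inhibitor, each alone, or to 275 µM MMS plus 7.5 µM inhibitor. Genomic DNA was isolated and adjusted to 100 ng/µL. 10 µL was labelled with aldehyde reactive probe (biotin-hydrazide reagent) and AP sites were quantified by kit. Samples ran in triplicate and were compared with a Student's t test.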

[3] = biological target: T1, DNA repair nuclease/redox regulator APEX1; test: Inhibition of APE1 in human HeLa whole cell extract using […]-5'-AP-DNA as substrate assessed as activity remaining at 100 uM incubated for 15 mins prior to substrate addition measured after 5 mins by PAGE analysis relative to control
Summary of the method: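 HeLa whole cell extract (300 ng; KCl-extracted hypotonic lysate) was preincubated with inhibitor for 15 min at room temperature, at 100 µM or at 0–100 µM. Then 0.5 pmol 32P AP-DNA was added for 5 min at 37 °C. Samples were run on denaturing PAGE, and incision is reported relative to the no-inhibitor control, from three independent measurements.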

[4] = biological target: T1, DNA repair nuclease/redox regulator APEX1; test: Inhibition of recombinant APE1 using […]-5'-AP-DNA as substrate incubated for 15 mins prior to substrate addition measured after 5 mins by PAGE analysis
[5] = biological target: T1, DNA repair nuclease/redox regulator APEX1; test: Inhibition of human recombinant APE1 after 15 mins by fluorescence based HTS assay; summary of the method: as §1

T1 sequence (P27695 whole entry): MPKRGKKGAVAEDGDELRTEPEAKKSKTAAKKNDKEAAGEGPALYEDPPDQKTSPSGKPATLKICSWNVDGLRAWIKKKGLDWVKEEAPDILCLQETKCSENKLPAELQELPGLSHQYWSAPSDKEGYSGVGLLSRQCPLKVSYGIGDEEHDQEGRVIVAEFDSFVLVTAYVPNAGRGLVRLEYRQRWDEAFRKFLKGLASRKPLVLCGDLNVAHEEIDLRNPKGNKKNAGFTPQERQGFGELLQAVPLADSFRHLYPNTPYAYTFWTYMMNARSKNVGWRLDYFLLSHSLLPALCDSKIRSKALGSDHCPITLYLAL

| Compound | inhibition [1] [%] | IC50 [5] [µM] | further results |
| --- | --- | --- | --- |
| CC(=O)Nc1sc2c(c1-c1nccs1)CCNC2 | 55 |  |  |
| COS(C)(=O)=O |  |  | inhibition [2]: Active |
| CC(C)N1CCc2c(sc(N)c2-c2nc3ccccc3s2)C1 | 40 |  |  |
| CC(=O)Nc1sc2c(c1-c1cccs1)CCNC2 | 34 |  |  |
| CC(=O)Nc1sc2c(c1-c1nc3ccccc3s1)CCN(Cc1ccccc1)C2 | 41 |  |  |
| CC(=O)Nc1sc2c(c1-c1nc3ccccc3s1)CCN(C(C)C)CC2 |  | 17.6 | Activity [3]: 1.1%; IC50 [4]: 13 µM |
| CC(C)N1CCc2c(sc(NC(=O)c3ccccc3)c2-c2nc3ccccc3s2)C1 | 57 |  |  |
| Cc1nnc(Nc2sc3c(c2-c2nc4ccccc4s2)CCNC3)o1 |  | 19 |  |
| CC(=O)Nc1sc2c(c1Br)CCNC2 | 30 |  |  |
| CC(=O)Nc1sc2c(c1-c1nc3ccccc3s1)CCSC2 | 56 |  |  |
| CC(C)N1CCc2c(sc(NC(=O)C3CCCCC3)c2-c2nc3ccccc3s2)C1 |  | 8.3 |  |
| CC(=O)Nc1sc2c(c1-c1nc3ccccc3s1)CCNC2 |  | 2.9 | Activity [3]: 1.4%; IC50 [4]: 5 µM |
| O=C(CCc1ccccc1)Nc1sc2c(c1-c1nc3ccccc3s1)CCNC2 |  | > 57 |  |
| CC(=O)Nc1sc2c(c1-c1nc3ccccc3s1)CCN(C(C)=O)C2 | 59 |  |  |
| CC(=O)Nc1sc2c(c1-c1nc3ccccc3s1)CN(C(C)C)C2 |  | 3.1 | Activity [3]: 57%; IC50 [4]: 4 µM |
| CC(=O)Nc1sc2c(c1-c1ccccc1)CCNC2 | 42 |  |  |
| CC(C)N1CCc2c(sc(NC(=O)C(F)F)c2-c2nc3ccccc3s2)C1 |  | 5.3 |  |
| CC(=O)Nc1sc2c(c1-c1cccc3ccccc13)CCNC2 |  | > 57 |  |

| Compound | inhibition [1] [%] | IC50 [5] [µM] | further results |
| --- | --- | --- | --- |
| CC(=O)Nc1sc2cnccc2c1-c1nc2ccccc2s1 |  | > 57 |  |
| CCCCC(=O)Nc1sc2c(c1-c1nc3ccccc3s1)CCN(C(C)C)C2 |  | 9.1 |  |
| C#CCCC(=O)Nc1sc2c(c1-c1nc3ccccc3s1)CCNC2 |  | 12 |  |
| CC(=O)Nc1sc2c(c1-c1nc3ccccc3s1)CCCN(C(C)C)C2 |  | 12.9 | Activity [3]: 14%; IC50 [4]: 14 µM |
| CC(=O)Nc1sc2c(c1-c1nc3ccccc3o1)CCN(C(C)C)C2 |  | 20.4 | Activity [3]: 12%; IC50 [4]: 13 µM |
| O=C(Nc1sc2c(c1-c1nc3ccccc3s1)CCNC2)C1CC1 |  | 6 |  |
| CC(=O)Nc1sc2c(c1-c1nc3ccccc3s1)CCN(C)C2 |  | 3.8 | Activity [3]: 26%; IC50 [4]: 5 µM |
| CC(=O)Nc1sc2c(c1-c1ncco1)CCNC2 | 45 |  |  |
| CC(=O)Nc1sc2c(c1-c1nc3ccccc3s1)CCN(C(=O)OC(C)(C)C)C2 |  | > 57 |  |
| c1ccc2sc(-c3csc4c3CCNC4)nc2c1 |  | 25.2 |  |
| O=C(Nc1sc2c(c1-c1nc3ccccc3s1)CCNC2)C1CCCC1 | 55 |  |  |
| Cc1noc(-c2sc3c(c2-c2nc4ccccc4s2)CCNC3)n1 |  | > 57 |  |
| O=C(Nc1sc2c(c1-c1nc3ccccc3s1)CCNC2)C(F)(F)F |  | 17.6 |  |
| CC(=O)Nc1cc2c(s1)CNCC2 | 47 |  |  |
| CC(=O)Nc1sc2c(c1-c1cc3ccccc3[nH]1)CCNC2 |  | > 57 |  |
| Cc1noc(Nc2sc3c(c2-c2nc4ccccc4s2)CCNC3)n1 |  | 18.2 |  |
| CC(=O)Nc1sc2c(c1-c1csc3ccccc13)CCNC2 |  | > 57 |  |

The next lines start with results.

| inhibition [1] [%] | IC50 [5] [µM] | Compound | further results |
| --- | --- | --- | --- |
| 40 |  | O=C(O)c1cc2cccc([N+](=O)[O-])c2[nH]1 |  |
| 29 |  | CC(=O)Nc1sc2c(c1C(=O)O)CCNC2 |  |
|  | > 57 | Cc1nnc(-c2sc3c(c2-c2nc4ccccc4s2)CCNC3)o1 |  |
|  | > 57 | COC(=O)c1sc2c(c1-c1nc3ccccc3s1)CCNC2 |  |
| 66 |  | CC(=O)Nc1sc2c(c1-c1cc3ccccc3o1)CCNC2 |  |
|  | > 57 | CC(C)(C)C(=O)Nc1sc2c(c1-c1nc3ccccc3s1)CCNC2 |  |
|  | 11.1 | COC(=O)Nc1sc2c(c1-c1nc3ccccc3s1)CCNC2 |  |
| 23 |  | CC(=O)Nc1sc2c(c1-c1cc3ccccc3s1)CCNC2 |  |
| 41 |  | CC(=O)Nc1sc2c(c1-c1ccco1)CCNC2 |  |
|  | 2.9 | CC(=O)Nc1sc2c(c1-c1nc(-c3ccccc3)cs1)CCN(C(C)C)C2 | Activity [3]: 15%; IC50 [4]: 3 µM |
| 57 |  | C#CCCC(=O)Nc1sc2c(c1-c1nc3ccccc3s1)CCN(C(C)C)C2 |  |
| 53 |  | CC(C)N1CCc2c(sc(NC(=O)Cc3ccccc3)c2-c2nc3ccccc3s2)C1 |  |
| 29 |  | CC(=O)Nc1sc2c(c1-c1nc3ccccc3s1)CCS(=O)(=O)C2 |  |
|  | 3.8 | O=C(Nc1sc2c(c1-c1nc3ccccc3s1)CCNC2)C(F)F | Activity [3]: 38%; IC50 [4]: 4 µM |
| 31 |  | CC(=O)Nc1sc2c(c1-c1nc3ccccc3s1)CNCC2 |  |
| 41 |  | CC(=O)Nc1sc2c(c1-c1nc3ccccc3s1)CCOC2 |  |
| 31 |  | CC(=O)Nc1sc2c(c1C#N)CCN(C(C)C)C2 |  |
|  | > 57 | O=C(O)c1sc2c(c1-c1nc3ccccc3s1)CCNC2 |  |
